# Data from ChEMBL document CHEMBL1138520, “Molecular and conformational determinants of pituitary adenylate cyclase-activating polypeptide (PACAP) for activation of the PAC1 receptor” (J Med Chem, 2009).
# Where a SMILES comes first, the peptide text is derived from it. [ ]: non-standard residue; d: D form. ξ: configuration not given here. ξTic = O=C(O)C1Cc2ccccc2CN1
# Experiments:
# [1] = molecular target: T1, Pituitary adenylate cyclase-activating polypeptide type I receptor (Homo sapiens, UniProt P41586); assay: Displacement of [125I]Ac-PACAP27 from human recombinant PAC1 receptor expressed in CHO cells by gamma- counter; format: cell-based
# Target sequence in this assay (P41586 whole entry): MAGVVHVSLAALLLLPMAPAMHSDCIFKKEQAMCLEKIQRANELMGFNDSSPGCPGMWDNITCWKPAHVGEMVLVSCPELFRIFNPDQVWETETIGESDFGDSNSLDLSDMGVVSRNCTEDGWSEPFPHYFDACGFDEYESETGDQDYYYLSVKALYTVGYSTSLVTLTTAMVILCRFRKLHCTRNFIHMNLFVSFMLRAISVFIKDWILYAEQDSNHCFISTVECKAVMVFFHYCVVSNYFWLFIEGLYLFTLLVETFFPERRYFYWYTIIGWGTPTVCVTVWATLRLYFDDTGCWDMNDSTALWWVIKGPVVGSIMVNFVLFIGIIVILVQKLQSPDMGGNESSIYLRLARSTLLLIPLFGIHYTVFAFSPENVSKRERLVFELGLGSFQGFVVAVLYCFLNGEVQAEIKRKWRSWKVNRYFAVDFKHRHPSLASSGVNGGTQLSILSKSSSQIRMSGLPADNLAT
# [2] = molecular target: T1, Pituitary adenylate cyclase-activating polypeptide type I receptor; assay: Agonist activity at human recombinant PAC1 receptor expressed in CHO cells assessed as PACAP38-induced calcium mobilization by FLIPR assay; format: functional, cell-based
# Method in brief: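 CHO cells stably expressing recombinant human PAC1, plated 24 h before assay, loaded with fluo-4 AM for 60 min at 37 °C in the dark, then rinsed into HBSS for 15 min at 37 °C. EC50 and efficacy came from nonlinear regression; 4-10 independent assays in duplicate.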
# Target sequence in this assay (P41586 whole entry): as above
# [3] = molecular target: T1, Pituitary adenylate cyclase-activating polypeptide type I receptor; assay: Agonist activity at human recombinant PAC1 receptor expressed in CHO cells assessed as PACAP38-induced calcium mobilization by FLIPR assay relative to PACAP38; format: functional, cell-based
# Method in brief: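 CHO cells stably expressing recombinant human PAC1, plated 24 h before assay, loaded with fluo-4 AM for 60 min at 37 °C in the dark, then rinsed into HBSS for 15 min at 37 °C. Peptide was added 18 s into a 150 s read (ex 480/em 525 nm), at final concentrations of 1 × 10-12 to 1 × 10^-5 M. Response was normalised to 1 × 10^-5 M PACAP38 on each plate. EC50 and efficacy came from nonlinear regression; 4-10 independent assays in duplicate.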
# Target sequence in this assay (P41586 21-468 limits assumed): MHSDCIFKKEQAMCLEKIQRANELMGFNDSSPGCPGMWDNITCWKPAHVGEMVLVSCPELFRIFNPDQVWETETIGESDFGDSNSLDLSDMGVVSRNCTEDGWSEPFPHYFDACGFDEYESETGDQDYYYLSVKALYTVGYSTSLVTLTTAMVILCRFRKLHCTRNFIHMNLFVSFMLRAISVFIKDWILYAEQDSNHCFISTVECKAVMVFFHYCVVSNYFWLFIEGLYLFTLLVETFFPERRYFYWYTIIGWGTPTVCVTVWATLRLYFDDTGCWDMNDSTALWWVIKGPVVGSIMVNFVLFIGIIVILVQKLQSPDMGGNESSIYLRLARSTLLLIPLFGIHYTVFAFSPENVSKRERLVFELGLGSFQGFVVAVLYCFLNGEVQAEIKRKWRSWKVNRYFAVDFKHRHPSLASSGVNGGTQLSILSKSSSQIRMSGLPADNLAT
Structure (SMILES),IC50 [1] [nM],EC50 [2] [nM],Emax [3] [%]
CC[C@H](C)[C@H](NC(=O)CNC(=O)[C@H](CC(=O)O)NC(=O)[C@H](CO)NC(=O)[C@@H](N)Cc1cnc[nH]1)C(=O)N[C@@H](Cc1ccccc1)C(=O)N[C@@H](C)C(=O)N[C@@H](CC(=O)O)C(=O)N[C@@H](CO)C(=O)N[C@@H](Cc1ccc(O)cc1)C(=O)N[C@@H](CO)C(=O)N[C@@H](CCCNC(=N)N)C(=O)N[C@@H](Cc1ccc(O)cc1)C(=O)N[C@@H](CCCNC(=N)N)C(=O)N[C@@H](CCCCN)C(=O)N[C@@H](CCC(N)=O)C(=O)N[C@@H](CCSC)C(=O)N[C@@H](C)C(=O)N[C@H](C(=O)N[C@@H](CCCCN)C(=O)N[C@@H](CCCCN)C(=O)N[C@@H](Cc1ccc(O)cc1)C(=O)N[C@@H](CC(C)C)C(=O)N[C@@H](C)C(=O)N[C@@H](C)C(=O)N[C@H](C(=O)N[C@@H](CC(C)C)C(=O)NCC(=O)N[C@@H](CCCCN)C(=O)N[C@@H](CCCNC(=N)N)C(=O)N[C@@H](Cc1ccc(O)cc1)C(=O)N[C@@H](CCCCN)C(=O)N[C@@H](CCC(N)=O)C(=O)N[C@@H](CCCNC(=N)N)C(=O)N[C@H](C(=O)N[C@@H](CCCCN)C(=O)N[C@@H](CC(N)=O)C(=O)N[C@@H](CCCCN)C(N)=O)C(C)C)C(C)C)C(C)C (H-HSDGIFADSYSRYRKQMAVKKYLAAVLGKRYKQRVKNK-NH2),4,0.8,101
CSCC[C@H](NC(=O)[C@H](CCC(N)=O)NC(=O)[C@H](CCCCN)NC(=O)[C@H](CCCNC(=N)N)NC(=O)[C@H](Cc1ccc(O)cc1)NC(=O)[C@H](CCCNC(=N)N)NC(=O)[C@H](CO)NC(=O)[C@H](Cc1ccc(O)cc1)NC(=O)[C@H](CO)NC(=O)[C@H](CC(=O)O)NC(=O)[C@@H](NC(=O)[C@H](Cc1ccccc1)NC(=O)[C@H](CC(C)C)N1CC[C@H](NC(=O)[C@H](CC(=O)O)NC(=O)[C@H](CO)NC(=O)[C@@H](N)Cc2cnc[nH]2)C1=O)[C@@H](C)O)C(=O)N[C@@H](C)C(=O)N[C@H](C(=O)N[C@@H](CCCCN)C(=O)N[C@@H](CCCCN)C(=O)N[C@@H](Cc1ccc(O)cc1)C(=O)N[C@@H](CC(C)C)C(=O)N[C@@H](C)C(=O)N[C@@H](C)C(=O)N[C@H](C(=O)N[C@@H](CC(C)C)C(N)=O)C(C)C)C(C)C,1980,1030,54.1
CC[C@H](C)[C@H](NC(=O)CNC(=O)[C@H](CC(=O)O)NC(=O)[C@H](CO)NC(=O)[C@@H](N)Cc1cnc[nH]1)C(=O)N1Cc2ccccc2CC1C(=O)N[C@H](C(=O)N[C@@H](CC(=O)O)C(=O)N[C@@H](CO)C(=O)N[C@@H](Cc1ccc(O)cc1)C(=O)N[C@@H](CO)C(=O)N[C@@H](CCCNC(=N)N)C(=O)N[C@@H](Cc1ccc(O)cc1)C(=O)N[C@@H](CCCNC(=N)N)C(=O)N[C@@H](CCCCN)C(=O)N[C@@H](CCC(N)=O)C(=O)N[C@@H](CCSC)C(=O)N[C@@H](C)C(=O)N[C@H](C(=O)N[C@@H](CCCCN)C(=O)N[C@@H](CCCCN)C(=O)N[C@@H](Cc1ccc(O)cc1)C(=O)N[C@@H](CC(C)C)C(=O)N[C@@H](C)C(=O)N[C@@H](C)C(=O)N[C@H](C(=O)N[C@@H](CC(C)C)C(=O)NCC(=O)N[C@@H](CCCCN)C(=O)N[C@@H](CCCNC(=N)N)C(=O)N[C@@H](Cc1ccc(O)cc1)C(=O)N[C@@H](CCCCN)C(=O)N[C@@H](CCC(N)=O)C(=O)N[C@@H](CCCNC(=N)N)C(=O)N[C@H](C(=O)N[C@@H](CCCCN)C(=O)N[C@@H](CC(N)=O)C(=O)N[C@@H](CCCCN)C(N)=O)C(C)C)C(C)C)C(C)C)[C@@H](C)O (stereo partly drawn) (H-HSDGI[ξTic]TDSYSRYRKQMAVKKYLAAVLGKRYKQRVKNK-NH2),1420,4010,69.6
CSCC[C@H](NC(=O)[C@H](CCC(N)=O)NC(=O)[C@H](CCCCN)NC(=O)[C@H](CCCNC(=N)N)NC(=O)[C@H](Cc1ccc(O)cc1)NC(=O)[C@H](CCCNC(=N)N)NC(=O)[C@H](CO)NC(=O)[C@H](Cc1ccc(O)cc1)NC(=O)[C@H](CO)NC(=O)[C@H](CC(=O)O)NC(=O)[C@@H](NC(=O)[C@H](Cc1ccccc1)NC(=O)[C@H](CC(C)C)N1CC[C@H](NC(=O)[C@H](CC(=O)O)NC(=O)[C@H](CO)NC(=O)[C@@H](N)Cc2cnc[nH]2)C1=O)[C@@H](C)O)C(=O)N[C@@H](C)C(=O)N[C@H](C(=O)N[C@@H](CCCCN)C(=O)N[C@@H](CCCCN)C(=O)N[C@@H](Cc1ccc(O)cc1)C(=O)N[C@@H](CC(C)C)C(=O)N[C@@H](C)C(=O)N[C@@H](C)C(=O)N[C@H](C(=O)N[C@@H](CC(C)C)C(=O)NCC(=O)N[C@@H](CCCCN)C(=O)N[C@@H](CCCNC(=N)N)C(=O)N[C@@H](Cc1ccc(O)cc1)C(=O)N[C@@H](CCCCN)C(=O)N[C@@H](CCC(N)=O)C(=O)N[C@@H](CCCNC(=N)N)C(=O)N[C@H](C(=O)N[C@@H](CCCCN)C(=O)N[C@@H](CC(N)=O)C(=O)N[C@@H](CCCCN)C(N)=O)C(C)C)C(C)C)C(C)C,775,2480,38.2
CC[C@H](C)[C@H](NC(=O)CNC(=O)[C@H](CC(=O)O)NC(=O)[C@H](CO)NC(=O)[C@@H](N)Cc1cnc[nH]1)C(=O)N[C@@H](Cc1ccc(O)cc1)C(=O)N[C@H](C(=O)N[C@@H](CC(=O)O)C(=O)N[C@@H](CO)C(=O)N[C@@H](Cc1ccc(O)cc1)C(=O)N[C@@H](CO)C(=O)N[C@@H](CCCNC(=N)N)C(=O)N[C@@H](Cc1ccc(O)cc1)C(=O)N[C@@H](CCCNC(=N)N)C(=O)N[C@@H](CCCCN)C(=O)N[C@@H](CCC(N)=O)C(=O)N[C@@H](CCSC)C(=O)N[C@@H](C)C(=O)N[C@H](C(=O)N[C@@H](CCCCN)C(=O)N[C@@H](CCCCN)C(=O)N[C@@H](Cc1ccc(O)cc1)C(=O)N[C@@H](CC(C)C)C(=O)N[C@@H](C)C(=O)N[C@@H](C)C(=O)N[C@H](C(=O)N[C@@H](CC(C)C)C(=O)NCC(=O)N[C@@H](CCCCN)C(=O)N[C@@H](CCCNC(=N)N)C(=O)N[C@@H](Cc1ccc(O)cc1)C(=O)N[C@@H](CCCCN)C(=O)N[C@@H](CCC(N)=O)C(=O)N[C@@H](CCCNC(=N)N)C(=O)N[C@H](C(=O)N[C@@H](CCCCN)C(=O)N[C@@H](CC(N)=O)C(=O)N[C@@H](CCCCN)C(N)=O)C(C)C)C(C)C)C(C)C)[C@@H](C)O (H-HSDGIYTDSYSRYRKQMAVKKYLAAVLGKRYKQRVKNK-NH2),6.7,2.7,99.4
CC[C@H](C)[C@H](NC(=O)CNC(=O)[C@H](CC(=O)O)NC(=O)[C@H](CO)NC(=O)[C@@H](N)Cc1cnc[nH]1)C(=O)N[C@@H](Cc1cccc2ccccc12)C(=O)N[C@H](C(=O)N[C@@H](CC(=O)O)C(=O)N[C@@H](CO)C(=O)N[C@@H](Cc1ccc(O)cc1)C(=O)N[C@@H](CO)C(=O)N[C@@H](CCCNC(=N)N)C(=O)N[C@@H](Cc1ccc(O)cc1)C(=O)N[C@@H](CCCNC(=N)N)C(=O)N[C@@H](CCCCN)C(=O)N[C@@H](CCC(N)=O)C(=O)N[C@@H](CCSC)C(=O)N[C@@H](C)C(=O)N[C@H](C(=O)N[C@@H](CCCCN)C(=O)N[C@@H](CCCCN)C(=O)N[C@@H](Cc1ccc(O)cc1)C(=O)N[C@@H](CC(C)C)C(=O)N[C@@H](C)C(=O)N[C@@H](C)C(=O)N[C@H](C(=O)N[C@@H](CC(C)C)C(N)=O)C(C)C)C(C)C)[C@@H](C)O,6.5,0.7,110
